Test results reported in ChEMBL document CHEMBL1641445, “Synthesis, antiprotozoal, antimicrobial, β-hematin inhibition, cytotoxicity and methemoglobin (MetHb) formation activities of bis(8-aminoquinolines)” (Bioorg Med Chem, 2011).
Active and inactive are the calls of the source. The calls are words filed in the database; no cut-off is given here.

What was measured:
[1] = system: Nakaseomyces glabratus; test: Antifungal activity against Candida glabrata at 20 ug/ml; type: functional, organism-based
[2] = system: Mycobacterium intracellulare; test: Antibacterial activity against Mycobacterium intracellular ATCC 23068 at 20 ug/ml by CLSI method; type: functional, organism-based
[3] = system: Pichia kudriavzevii; test: Antifungal activity against Candida krusei at 20 ug/ml; type: functional, organism-based
[4] = system: Candida albicans; test: Antifungal activity against Candida albicans ATCC 90028 at 20 ug/ml; type: functional, organism-based
[5] = system: Aspergillus fumigatus; test: Antifungal activity against Aspergillus fumigatus ATCC 90906 at 20 ug/ml; type: functional, organism-based
[6] = system: Staphylococcus aureus; test: Antibacterial activity against methicillin-resistant Staphylococcus aureus ATCC 43300 at 20 ug/ml by CLSI method; type: functional, organism-based
How it was run: (§1)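 Broth dilution method (NCCLS M7-A5). […] MIC is the lowest concentration allowing no detectable growth. MBC is the lowest concentration killing the organism. Highest test concentration was 20 µg/mL.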

[7] = system: Staphylococcus aureus; test: Antibacterial activity against methicillin-resistant Staphylococcus aureus ATCC 43300 by CLSI method; type: functional, organism-based; how it was run: as §1
[8] = Hematotoxicity against RBC assessed as formation of methemoglobin at 20 ug/ml relative to control; type: cell-based; settings: erythrocyte
How it was run: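 Metabolism-linked methemoglobin toxicity in vitro. Percent MetHb formation was determined at 20 µg/mL of compound relative to vehicle control.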

[9] = system: Cryptococcus neoformans; test: Antifungal activity against Cryptococcus neoformans ATCC 90113; type: functional, organism-based
[10] = Inhibition of beta-hematin formation; type: functional
[11] = system: Leishmania donovani; test: Antileishmanial activity against promastigotes of Leishmania donovani by alamar blue assay; type: functional, organism-based
[12] = system: Vero; test: Cytotoxicity against african green monkey Vero cells up to 10 ug/ml by neutral red assay; type: cell-based; settings: chlorocebus sabaeus
How it was run: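 Vero (monkey kidney) cells were exposed up to a highest concentration of 10 µg/mL. Viability was read by neutral red uptake.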

[13] = system: Mycobacterium intracellulare; test: Antibacterial activity against Mycobacterium intracellular ATCC 23068 by CLSI method; type: functional, organism-based
[14] = system: Plasmodium falciparum; test: Antimalarial activity against chloroquine-resistant Plasmodium falciparum W2 by LDH assay; type: functional, organism-based; settings: Plasmodium falciparum, W2; read-out: IC50
How it was run: (§2)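 Antiplasmodial activity was measured in vitro against P. falciparum blood-stage cultures. Read-out was parasite lactate dehydrogenase (LDH) activity, with IC50 values expressed in µg/mL. The same protocol was used for the D6 and W2 strains.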

[15] = system: Plasmodium falciparum; test: Antimalarial activity against chloroquine-sensitive Plasmodium falciparum D6 by LDH assay; type: functional, organism-based; how it was run: as §2
[16] = system: Plasmodium berghei; test: Antimalarial activity against Plasmodium berghei infected in mouse assessed as complete elimination of malaria parasites from animals at 100 mg/kg, po qd for 4 days measured up to 60 days; type: functional, organism-based; parameters: dose 100 mg/kg
How it was run: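 Rodent P. berghei (sensitive strain) blood-schizontocidal model, 6 mice per group. Compounds were given orally once daily for 4 days at 10, 25, 50 or 100 mg/kg/day. Cure meant complete parasite elimination with survival to day D+60.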

[17] = Leishmania donovani, read-out: IC50
[18] = Plasmodium falciparum, D6, read-out: IC50

Compound: COc1cc(NC(C)CCCNC(=O)NC(CCCN)C(=O)NCCCC(C)Nc2cc(OC)cc3cccnc23)c2ncccc2c1 (single isomer, unassigned; 40)
- Activity [1]: inactive
- MBC [2]: inactive
- MIC [2]: inactive
- Activity [3]: inactive
- MFC [4]: inactive
- MIC [4]: inactive
- Activity [5]: inactive
- MBC [6]: inactive

Compound: COc1cc(NC(C)CCCNC(=O)N[C@H](CCCCN)C(=O)NCCCC(C)Nc2cc(OC)cc3cccnc23)c2ncccc2c1.Cl (stereo not given in full)
- IC50 [7]: 10 µg/mL
- MIC [7]: 20 µg/mL
- Methemoglobin formation [8]: 2.8%
- Activity [1]: inactive
- IC50 [9]: 10 µg/mL
- MFC [9]: 20 µg/mL
- MIC [9]: 20 µg/mL
- IC50 [10]: 162 µM
- IC90 ([11]; Leishmania donovani): 36 µg/mL
- IC50 [11, 17]: 18.5 µg/mL
- IC50 [2]: Not Active
- MBC [2]: inactive
- MIC [2]: inactive
- Activity [3]: inactive
- IC50 [4]: Not Active
- MFC [4]: inactive
- MIC [4]: inactive
- Activity [5]: inactive
- MBC [6]: inactive
- Activity [12]: Non-toxic

Compound: COc1cc(NC(C)CCCNCC(=O)NCCCC(C)Nc2cc(OC)cc3ccc(C(C)(C)C)nc23)c2nc(C(C)(C)C)ccc2c1.Cl.Cl (stereo not given)
- IC50 [13]: 15 µg/mL
- IC50 [7]: 15 µg/mL
- MIC [7]: 20 µg/mL
- IC50 [14]: 1.3 µg/mL
- Methemoglobin formation [8]: 1.1%
- IC50 [10]: 75 µM
- IC90 ([11]; Leishmania donovani): 7.8 µg/mL
- IC50 [11, 17]: 2.9 µg/mL
- MBC [2]: inactive
- MIC [2]: inactive
- IC50 [15, 18]: 1.5 µg/mL
- MBC [6]: inactive
- Activity [12]: Non-toxic

Compound: COc1cc(NC(C)CCCNC(=O)C[C@H](N)C(=O)NCCCC(C)Nc2cc(OC)cc3ccc(C(C)(C)C)nc23)c2nc(C(C)(C)C)ccc2c1.Cl (stereo not given in full)
- IC50 [7]: 6.5 µg/mL
- MBC [7]: 20 µg/mL
- Methemoglobin formation [8]: 1.55%
- Activity [1]: inactive
- Activity [16]: inactive
- IC50 [9]: 10 µg/mL
- MFC [9]: 20 µg/mL
- MIC [9]: 20 µg/mL
- IC50 [10]: 140 µM
- IC90 ([11]; Leishmania donovani): 33 µg/mL
- IC50 [11, 17]: 15 µg/mL
- IC50 [2]: Not Active
- MBC [2]: inactive
- MIC [2]: inactive
- Activity [3]: inactive
- IC50 [4]: Not Active
- MFC [4]: inactive
- MIC [4]: inactive
- Activity [5]: inactive
- IC50 [15]: Not Active
- Activity [12]: Non-toxic

Compound: COc1cc(NC(C)CCCNC(=O)NC(CCCN)C(=O)NCCCC(C)Nc2cc(OC)cc3cccnc23)c2ncccc2c1 (single isomer, unassigned; 37)
- Activity [1]: inactive
- Activity [16]: inactive
- Activity [3]: inactive
- MFC [4]: inactive
- MIC [4]: inactive
- Activity [5]: inactive

Compound: CCCCCOc1c(OC)cc(NC(C)CCCNC(=O)NCCCC(C)Nc2cc(OC)c(OCCCCC)c3c(CC)ccnc23)c2nccc(CC)c12.Cl.Cl (stereo not given)
- IC50 [7]: 8.5 µg/mL
- MIC [7]: 20 µg/mL
- IC50 [14]: 1.3 µg/mL
- Methemoglobin formation [8]: 4.7%
- IC50 [10]: 80 µM
- IC90 ([11]; Leishmania donovani): 7 µg/mL
- IC50 [11, 17]: 3.5 µg/mL
- IC50 [2]: Not Active
- MBC [2]: inactive
- MIC [2]: inactive
- IC50 [15, 18]: 1.7 µg/mL
- MBC [6]: inactive
- Activity [12]: Non-toxic

Compound: COc1cc(NC(C)CCCNC(=O)NC(CCCNC(=N)N)C(=O)NCCCC(C)Nc2cc(OC)cc3cccnc23)c2ncccc2c1 (single isomer, unassigned; 39)
- Activity [1]: inactive
- MBC [2]: inactive
- MIC [2]: inactive
- Activity [3]: inactive
- MFC [4]: inactive
- MIC [4]: inactive
- Activity [5]: inactive

Compound: COc1cc(NC(C)CCCNC(=O)CC[C@H](N)C(=O)NCCCC(C)Nc2cc(OC)cc3ccc(C(C)(C)C)nc23)c2nc(C(C)(C)C)ccc2c1.Cl (stereo not given in full)
- IC50 [7]: 8.5 µg/mL
- MBC [7]: 20 µg/mL
- MIC [7]: 20 µg/mL
- IC50 [14]: 2.3 µg/mL
- Methemoglobin formation [8]: 3.3%
- Activity [16]: inactive
- IC50 [10]: > 1000 µM
- IC90 ([11]; Leishmania donovani): 10.7 µg/mL
- IC50 [11, 17]: 3.9 µg/mL
- IC50 [2]: Not Active
- MBC [2]: inactive
- MIC [2]: inactive
- IC50 [15, 18]: 4.7 µg/mL
- Activity [12]: Non-toxic

Compound: COc1cc(NC(C)CCCNC(=O)NC(=O)NCCCC(C)Nc2cc(OC)cc3cccnc23)c2ncccc2c1.Cl.Cl (stereo not given)
- IC50 [14]: 3.4 µg/mL
- Methemoglobin formation [8]: 2.25%
- Activity [16]: inactive
- IC50 [10]: 155 µM
- IC50 [11]: Not Active
- IC90 [11]: inactive
- IC50 [15, 18]: 4.76 µg/mL
- Activity [12]: Non-toxic

Compound: COc1cc(NC(C)CCCNC(=O)NCCCC(C)Nc2cc(OC)cc3cccnc23)c2ncccc2c1.Cl.Cl (stereo not given)
- IC50 [14]: 4.76 µg/mL
- Methemoglobin formation [8]: 9.8%
- Activity [16]: inactive
- IC50 [10]: > 1000 µM
- IC50 [11]: Not Active
- IC90 [11]: inactive
- IC50 [15, 18]: 4.76 µg/mL
- Activity [12]: Non-toxic

Compound: COc1cc(NC(C)CCCNC(=O)NCCCC(C)Nc2cc(OC)cc3ccc(C(C)(C)C)nc23)c2nc(C(C)(C)C)ccc2c1.Cl.Cl (stereo not given)
- Methemoglobin formation [8]: 1%
- Activity [16]: inactive
- IC50 [10]: > 1000 µM
- IC50 [11]: Not Active
- IC90 [11]: inactive
- IC50 [15, 18]: 3 µg/mL
- Activity [12]: Non-toxic

Compound: COc1cc(NC(C)CCCNC(=O)C[C@@H](N)C(=O)NCCCC(C)Nc2cc(OC)cc3cccnc23)c2ncccc2c1.Cl (stereo not given in full)
- IC50 [13]: 15 µg/mL
- MIC [13]: 20 µg/mL
- IC50 [7]: 15 µg/mL
- Methemoglobin formation [8]: 7.25%
- IC50 [10]: 120 µM
- IC90 ([11]; Leishmania donovani): 31 µg/mL
- IC50 [11, 17]: 11.5 µg/mL
- MBC [2]: inactive
- IC50 [15, 18]: 3.3 µg/mL
- MBC [6]: inactive
- MIC [6]: inactive
- Activity [12]: Non-toxic

Compound: COc1cc(NC(C)CCCNC(=O)NC(CCCNC(=N)N)C(=O)NCCCC(C)Nc2cc(OC)cc3cccnc23)c2ncccc2c1.Cl (single isomer, unassigned; 36)
- IC50 [13]: 15 µg/mL
- MBC [13]: 20 µg/mL
- MIC [13]: 20 µg/mL
- IC50 [7]: 15 µg/mL
- MIC [7]: 20 µg/mL
- Methemoglobin formation [8]: 3.1%
- IC50 [9]: 6.5 µg/mL
- MFC [9]: 10 µg/mL
- MIC [9]: 10 µg/mL
- IC50 [10]: 90 µM
- IC90 ([11]; Leishmania donovani): 7.2 µg/mL
- IC50 [4]: Not Active
- Activity [12]: Non-toxic
